Laboratory results reported in ChEMBL document CHEMBL1146487, “New cytotoxic clerodane diterpenoids from the leaves and twigs of Casearia membranacea” (J Nat Prod, 2004).

Assays:
[1] = Cytotoxicity against human Hep3B cells after 48 hrs by SRB assay; format: functional, cell-based, Hep 3B2
In short: (§1)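 Cells seeded in RPMI 1640 with 5% FBS at 37 °C, 5% CO2. A time-zero plate set fixed with TCA at 24 h. Drug added, then 48 h further incubation. Cold-TCA fixation, 0.4% w/v SRB in 1% acetic acid for 10 min, acetic acid washes, dye dissolved in 10 mM Tris base, A515 read. IC50 = concentration giving 50% absorbance reduction versus untreated cells.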

PC-3 = test: Cytotoxicity against human PC3 cells after 48 hrs by SRB assay; format: functional, cell-based; settings: PC-3, 48 h; in short: as §1

Compound	IC50 [1] [µM]	IC50 (PC-3) [µM]
C=CC(=C)CC[C@]1(C)[C@H]2C[C@H](OC(=O)C(C)CC)C=C3[C@H](OC(=O)CCC)O[C@H](OC(C)=O)[C@@]32[C@H](OC(C)=O)[C@H](OC(C)=O)[C@@H]1C (stereo not given in full)	16.8	12.8
C=CC(=C)CC[C@]1(C)[C@H]2C[C@H](OC(=O)C(C)CC)C=C3[C@H](OC(C)=O)O[C@H](OC(C)=O)[C@@]32[C@H](OC(=O)c2cccnc2)C[C@@H]1C (stereo not given in full)	10.8	13
C=CC(=C)CC[C@]1(C)[C@H]2C[C@H](OC(=O)C(C)CC)C=C3[C@H](OC(C)=O)O[C@H](OC(C)=O)[C@@]32[C@H](O)C[C@@H]1C (relative stereo)	2.4	1.8
C=CC(=C)CC[C@]1(C)[C@H]2C[C@H](OC(=O)C(C)CC)C=C3[C@H](OC(=O)CCC)O[C@H](OC(C)=O)[C@@]32[C@H](O)C[C@@H]1C (relative stereo) [CASEAMEMBRIN A]	2.3	1.5
C=CC(=C)CC[C@]1(C)[C@H]2C[C@H](OC(=O)C(C)CC)C=C3[C@H](OC)O[C@H](OC(C)=O)[C@@]32[C@H](O)C[C@@H]1C (relative stereo) [CASEAMEMBRIN B]	18	22.2
C=CC(=C)CC[C@]1(C)[C@H]2C[C@H](OC(=O)C(C)CC)C=C3[C@H](OC(=O)CCC)O[C@H](OC(C)=O)[C@@]32[C@H](O)[C@H](O)[C@@H]1C (relative stereo) [CASEAMEMBRIN C]	0.8	0.6
C=CC(=C)CC[C@]1(C)[C@H]2C[C@H](OC(=O)C(C)CC)C=C3[C@H](OC(=O)CCC)O[C@H](OC(C)=O)[C@@]32[C@H](O)[C@H](OC(C)=O)[C@@H]1C (relative stereo) [CASEAMEMBRIN D]	1.9	2.4
C=CC(=C)CC[C@]1(C)[C@H]2C[C@@H](OC(=O)C(C)CC)C=C3[C@H](OC(C)=O)O[C@H](OC(C)=O)[C@@]32[C@H](O)C[C@@H]1C (relative stereo) [CASEAMEMBRIN E]	2.6	2.9
C=CC(=C)CC[C@]1(C)[C@H]2C[C@H](OC(=O)C(C)CC)C=C(C=O)[C@@]2(C=O)[C@H](O)C[C@@H]1C (relative stereo) [CASEAMEMBRIN F]	14.7	3
CC(=O)O[C@H]1C(=O)[C@@]2(C)[C@H]([C@H](OC(=O)c3ccccc3)[C@]3(O)C[C@H](OC(=O)[C@H](O)[C@@H](NC(=O)c4ccccc4)c4ccccc4)C(C)=C1C3(C)C)[C@]1(OC(C)=O)CO[C@@H]1C[C@@H]2O [PACLITAXEL]	0.031	0.016
